Reference: ChEMBL document CHEMBL4602642, “Pyrola incarnata demonstrates neuroprotective effects against β-amyloid-induced memory impairment in mice” (Bioorg Med Chem Lett, 2020)
Active and inactive are the calls of the source. No cut-off for these calls is given here.

What was measured:
[1] = Effect on locomotory activity in C57BL/6 mouse model of amyloid beta (25 to 35) peptide-induced memory impairment assessed as change in number of line crossing at 14 to 56 mg/kg, po administered via gavage measured for 5 mins by open field test; type: ADME, organism-based; details: in vivo
Summary of the method: (§1)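 Open-field test after intracerebroventricular Aβ25–35 and dosing at 14, 28 or 56 mg/kg or vehicle. Line crossings and mean speed were counted during a 5-minute session. Results are mean ± SEM.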

[2] = Effect on locomotory activity in C57BL/6 mouse model of amyloid beta (25 to 35) peptide-induced memory impairment assessed as change in mean speed at 14 to 56 mg/kg, po administered via gavage measured for 5 mins by open field test; type: ADME, organism-based; details: in vivo; summary of the method: as §1
Mus musculus [3] = test: Cognitive enhancing effect in C57BL/6 mouse model of amyloid beta (25 to 35) peptide-induced memory impairment assessed as reduction in escape latency time to find removed platform position at 56 mg/kg, po administered via gavage and measured on 4th day by Barnes maze test; type: functional, organism-based
Summary of the method: (§2)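 Barnes maze in mice given intracerebroventricular Aβ25–35: latency to enter the escape box over the training days, plus latency and mistake counts in the probe trial, each compared with the vehicle-treated Aβ25–35 group. Results are mean ± SEM.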

Mus musculus [4] = test: Cognitive enhancing effect in orally dosed C57BL/6 mouse model of amyloid beta (25 to 35) peptide-induced memory impairment assessed as reduction in escape latency time to find removed platform position measured on 4th day by Barnes maze test; type: functional, organism-based
Summary of the method: (§3)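 Mice given Aβ25–35 by intracerebroventricular injection were run in a Barnes maze. Latency to enter the escape box was recorded over the training sessions, and latency and mistake counts were scored in the probe trial. Results are mean ± SEM.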

Mus musculus [5] = test: Cognitive enhancing effect in orally dosed C57BL/6 mouse model of amyloid beta (25 to 35) peptide-induced memory impairment assessed as reduction in mistake time to find removed platform position measured on 4th day by Barnes maze test; type: functional, organism-based; summary of the method: as §3
Mus musculus [6] = test: Cognitive enhancing effect in C57BL/6 mouse model of amyloid beta (25 to 35) peptide-induced memory impairment assessed as reduction in mistake time to find removed platform position at 56 mg/kg, po administered via gavage and measured on 4th day by Barnes maze test; type: functional, organism-based; summary of the method: as §2
[7] = Effect on locomotory activity in C57BL/6 mouse model of amyloid beta (25 to 35) peptide-induced memory impairment assessed as change in mean speed of swimming at 14 to 56 mg/kg, po administered via gavage by Morris water maze test; type: ADME, organism-based; details: in vivo
Summary of the method: (§4)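 Mice given intracerebroventricular Aβ25–35 received 14, 28 or 56 mg/kg, or an equal volume of vehicle. Morris water maze: swim speed taken on day 1, escape latency recorded in training sessions, probe trial on day 6 with the platform removed (time to target and platform crossings scored). n = 9 per group, mean ± SEM.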

Mus musculus [8] = test: Cognitive enhancing effect in C57BL/6 mouse model of amyloid beta (25 to 35) peptide-induced memory impairment assessed as reduction in escape latency time to find removed platform position at 14 mg/kg, po administered via gavage and measured on 5th day by Morris water maze test; type: functional, organism-based; summary of the method: as §4
Mus musculus [9] = test: Cognitive enhancing effect in C57BL/6 mouse model of amyloid beta (25 to 35) peptide-induced memory impairment assessed as reduction in escape latency time to find removed platform position at 28 mg/kg, po administered via gavage and measured on 5th day by Morris water maze test; type: functional, organism-based; summary of the method: as §4
Mus musculus [10] = test: Cognitive enhancing effect in C57BL/6 mouse model of amyloid beta (25 to 35) peptide-induced memory impairment assessed as reduction in escape latency time to find removed platform position at 56 mg/kg, po administered via gavage and measured on 5th day by Morris water maze test; type: functional, organism-based; details: in the assay text read “6th day” for “5th day”; summary of the method: as §4
Mus musculus [11] = test: Cognitive enhancing effect in C57BL/6 mouse model of amyloid beta (25 to 35) peptide-induced memory impairment assessed as reduction in escape latency time to find removed platform position at 14 to 56 mg/kg, po administered via gavage and measured on 6th day by Morris water maze test; type: functional, organism-based; summary of the method: as §4
Mus musculus [12] = test: Cognitive enhancing effect in C57BL/6 mouse model of amyloid beta (25 to 35) peptide-induced memory impairment assessed as reduction in time to reach the target quadrants at 14 to 56 mg/kg, po administered via gavage and measured on 6th day by Morris water maze test; type: functional, organism-based; summary of the method: as §4
Mus musculus [13] = test: Cognitive enhancing effect in orally dosed C57BL/6 mouse model of amyloid beta (25 to 35) peptide-induced memory impairment assessed as increase in crossing numbers of target quadrants administered via gavage and measured on 6th day by Morris water maze test; type: functional, organism-based; summary of the method: as §4
Mus musculus [14] = test: Neuroprotective activity in amyloid beta (25 to 35) peptide-induced memory impairment C57BL/6 mouse model assessed as reduction in amyloid beta (25 to 35) peptide deposition at 14 to 56 mg/kg, po administered via gavage by DAPI staining based immunohistochemical analysis; type: functional, organism-based
Summary of the method: (§5)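 Hippocampal sections from Aβ25–35-injected mice after long-term dosing were immunostained for Aβ25–35 (red) and Iba-1 (green) with DAPI counterstain. Integral optical density was quantified and given as mean ± SEM.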

Mus musculus [15] = test: Neuroprotective activity in orally dosed amyloid beta (25 to 35) peptide-induced memory impairment C57BL/6 mouse model assessed as reduction in amyloid beta (25 to 35) peptide deposition administered via gavage by DAPI staining based immunohistochemical analysis; type: functional, organism-based; summary of the method: as §5
Mus musculus [16] = test: Neuroprotective activity in amyloid beta (25 to 35) peptide-induced memory impairment C57BL/6 mouse model assessed as increase in number of microglia expression at 14 to 56 mg/kg, po administered via gavage by DAPI staining based immunohistochemical analysis; type: functional, organism-based; summary of the method: as §5
Mus musculus [17] = test: Neuroprotective activity in orally dosed amyloid beta (25 to 35) peptide-induced memory impairment C57BL/6 mouse model assessed as increase in Iba1 expression administered via gavage by DAPI staining based immunohistochemical analysis; type: functional, organism-based; summary of the method: as §5

Structure (SMILES): C[C@H]1[C@H](C)CC[C@]2(C(=O)O)CC[C@]3(C)C(=CC[C@@H]4[C@@]5(C)CC[C@H](O)C(C)(C)[C@@H]5CC[C@]43C)[C@H]12 [URSOLIC ACID]
- Activity [1]: Non-Toxic
- Activity [2]: Non-Toxic
- Activity (Mus musculus [3]): Active
- Activity (Mus musculus [4]): Dose-dependent effect
- Activity (Mus musculus [5]): Dose-dependent effect
- Activity (Mus musculus [6]): Active
- Activity [7]: Non-Toxic
- Activity (Mus musculus [8]): Active
- Activity (Mus musculus [9]): Active
- Activity (Mus musculus [10]): Active
- Activity (Mus musculus [11]): Active
- Activity (Mus musculus [12]): Active
- Activity (Mus musculus [13]): Dose-dependent effect
- Activity (Mus musculus [14]): Active
- Activity (Mus musculus [15]): Dose-dependent effect
- Activity (Mus musculus [16]): Active
- Activity (Mus musculus [17]): Dose-dependent effect
